Assay results of several laboratories.
Target: Ephrin type-B receptor 2 (EPHB2, Homo sapiens, UniProt P29323)
One construct used (P29323 1-1055): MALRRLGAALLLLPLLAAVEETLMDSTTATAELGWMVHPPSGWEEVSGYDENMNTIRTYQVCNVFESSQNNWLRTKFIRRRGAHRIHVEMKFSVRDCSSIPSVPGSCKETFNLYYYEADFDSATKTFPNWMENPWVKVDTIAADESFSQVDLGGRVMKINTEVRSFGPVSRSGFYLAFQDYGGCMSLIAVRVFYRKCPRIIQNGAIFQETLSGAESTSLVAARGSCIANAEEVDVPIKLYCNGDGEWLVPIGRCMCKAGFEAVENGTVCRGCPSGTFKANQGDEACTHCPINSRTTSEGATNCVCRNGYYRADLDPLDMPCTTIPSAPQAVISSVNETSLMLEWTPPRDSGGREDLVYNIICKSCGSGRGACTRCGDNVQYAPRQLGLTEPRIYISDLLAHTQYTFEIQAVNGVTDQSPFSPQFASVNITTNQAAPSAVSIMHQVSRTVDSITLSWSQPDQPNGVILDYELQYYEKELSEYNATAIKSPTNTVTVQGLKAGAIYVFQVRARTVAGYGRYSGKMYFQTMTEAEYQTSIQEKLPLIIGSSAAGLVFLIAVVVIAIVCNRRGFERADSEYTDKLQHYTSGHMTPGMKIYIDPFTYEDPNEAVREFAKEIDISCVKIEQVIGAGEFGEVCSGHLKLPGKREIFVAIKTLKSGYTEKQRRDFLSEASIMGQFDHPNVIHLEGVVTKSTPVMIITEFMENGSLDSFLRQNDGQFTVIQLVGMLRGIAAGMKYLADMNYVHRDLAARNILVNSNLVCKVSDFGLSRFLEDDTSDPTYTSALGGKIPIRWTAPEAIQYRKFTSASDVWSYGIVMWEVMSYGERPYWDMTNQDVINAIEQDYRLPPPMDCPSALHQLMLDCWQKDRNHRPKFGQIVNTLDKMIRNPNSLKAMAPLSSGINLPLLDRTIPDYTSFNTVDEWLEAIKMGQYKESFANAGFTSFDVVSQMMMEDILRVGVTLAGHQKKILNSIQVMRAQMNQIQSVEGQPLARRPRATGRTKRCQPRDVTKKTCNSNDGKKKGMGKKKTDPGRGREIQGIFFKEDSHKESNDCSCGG

With `CC#CC(=O)N1CCC[C@H]1c1nc(-c2ccc(C(=O)Nc3ccccn3)cc2)c2c(N)nccn12` the inhibition was 6% (enzyme activity, inhibitor; 1 µM).
For `CC(C)S(=O)(=O)c1ccc2nccc(Nc3ccc4sc(C5CCCC5)nc4c3)c2c1`, the activity vs control was 109% (enzyme activity, inhibitor; 1 µM).
For `CCCCC(=O)Nc1ccc(-c2ccc3ncn(CCC)c(=O)c3c2)cn1`, the remaining binding was 100% (binding, competition with immobilised ligand; 0.5 µM).
For `Cc1ccc(NC(=O)c2ccnc(C(F)(F)F)c2)cc1-c1cc(OCCO)nc(N2CCOCC2)c1`, the remaining binding was 85% (binding, competition with immobilised ligand; 1 µM).
With `C1=C/COCc2cc(ccc2OCCN2CCCC2)Nc2nccc(n2)-c2cccc(c2)COC/1` the remaining binding was 88% (binding; 0.1 µM).
The inhibition of `Cc1cc(O)c(-c2ccc([C@@H](C)CN(C)C)cc2)c2c1[nH]c(=O)c1sccc12` is reported as 0.144% (cell-free assay, inhibitor; 0.1 µM).
With `CO[C@@H]1[C@H](N(C)C(=O)c2ccccc2)C[C@H]2O[C@]1(C)n1c3ccccc3c3c4c(c5c6ccccc6n2c5c31)C(=O)NC4` the inhibition was 0% (enzyme activity, inhibitor; 1 µM).
`C[C@H]1CC[C@H](n2c3cnccc3c3cnc(Nc4ccc5c(n4)CCN(C(=O)CO)C5)nc32)CC1` has a remaining binding of 100% (cell-free assay, competition with immobilised ligand; 1 µM).
